What was measured:
[1] = tested on: Mus musculus; test: Acute toxicity in C57BL/6J mouse at 1 mg/kg, sc after 9 days; format: organism-based; parameters: dose 1 mg/kg, route subcutaneous; settings: in vivo, 216 h
How it was run: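 Single sc injection in male 8-week-old C57BL/6J mice (1, 3 or 10 mg/kg in 25% DMSO/saline; n = 4 per group), followed for 9 days with daily weighing, then sacrifice. Toxicity was assessed by blinded histopathology of two mice per group and by blinded serum ALT, AST, total bilirubin, BUN and creatinine from retroorbital blood of all mice.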

[2] = Metabolic stability in mouse liver microsomes after 1 hr by LC/MS/MS analysis; format: ADME, Microsome; settings: read-out: Stability
How it was run: (§1)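 Compound incubated at 37 °C for 60 min with 1 mg/mL human or mouse liver microsomes in 100 mM KH2PO4, 3 mM MgCl2, pH 7.4, with 2 mM NADPH or without it. Stopped with ice-cold methanol, then precipitate removed. Analyzed by LC/MS/MS as % remaining versus time zero. Duplicates.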

[3] = tested on: Mus musculus; test: Acute toxicity in C57BL/6J mouse assessed as lesions in heart at 1 to 10 mg/kg, sc after 9 days; format: organism-based; parameters: dose 1-10 mg/kg, route subcutaneous; settings: in vivo, 216 h
How it was run: (§2)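 Male C57BL/6J mice, 8 weeks old, received a single sc dose (1, 3 or 10 mg/kg in 25% DMSO/saline, n = 4 per group) and were sacrificed after 9 days. Two representative animals per group were fixed in 10% formalin. Cecum, duodenum, heart, ileum, kidney, liver, lung, pancreas, spleen and stomach were examined blind by a veterinary pathologist and lesions graded mild, moderate or severe.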

[4] = tested on: Mus musculus; test: Acute toxicity in C57BL/6J mouse assessed as hepatocellular necrosis and apoptosis at 1 mg/kg, sc after 9 days; format: organism-based; parameters: dose 1 mg/kg, route subcutaneous; settings: in vivo, 216 h; how it was run: as §2
[5] = Metabolic stability in mouse liver microsomes after 1 hr by LC/MS/MS analysis in presence of NADPH; format: ADME, Microsome; settings: read-out: Stability; how it was run: as §1
[6] = tested on: Mus musculus; test: Toxicity in C57BL/6J mouse assessed as hepatocellular necrosis and apoptosis at 1 mg/kg, sc administered every 3 days for a cycle of 3 injections measured 2 days post last injection; format: organism-based; parameters: dose 1 mg/kg, route subcutaneous; settings: in vivo, 48 h
How it was run: (§3)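 Male C57BL/6J mice, 8 weeks old, given 1 mg/kg sc every 3 days for three injections and sacrificed 2 days after the last one. Two mice per group fixed in 10% formalin. A veterinary pathologist, blinded, examined cecum, duodenum, heart, ileum, kidney, liver, lung, pancreas, spleen and stomach. Lesions graded mild, moderate or severe.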

[7] = tested on: Mus musculus; test: Toxicity in C57BL/6J mouse assessed as loss of mobility at 1 mg/kg, sc administered every 3 days for a cycle of 2 injections; format: organism-based; parameters: dose 1 mg/kg, route subcutaneous; settings: in vivo, 72 h
How it was run: (§4)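 Male C57BL/6J mice, 3 per group, given 1 mg/kg sc every 3 days. Weight recorded on injection days. Watched for signs of duress. Humane end point was visible duress or weight loss over 15% of starting body weight.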

[8] = tested on: Mus musculus; test: Acute toxicity in C57BL/6J mouse assessed as lesions in GI tract at 1 to 10 mg/kg, sc after 9 days; format: organism-based, Gastrointestinal tract; parameters: dose 1-10 mg/kg, route subcutaneous; settings: in vivo, 216 h; how it was run: as §2
[9] = tested on: Mus musculus; test: Acute toxicity in C57BL/6J mouse assessed as acute morbidity at 3 to 10 mg/kg, sc after 9 days; format: organism-based; parameters: dose 3-10 mg/kg, route subcutaneous; settings: in vivo, 216 h
How it was run: (§5)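 Male C57BL/6J mice, 8 weeks old, were acclimated 3 days and then given a single sc injection of 1, 3 or 10 mg/kg in 25% DMSO/saline vehicle (up to 200 μL), n = 4 per group. Weight, behaviour and appearance were monitored daily for 9 days before sacrifice. The humane end point was visible duress or weight loss over 15% of the original.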

[10] = tested on: Mus musculus; test: Toxicity in C57BL/6J mouse assessed as hyaline droplet accumulation at 1 mg/kg, sc administered every 3 days for a cycle of 3 injections measured 2 days post last injection; format: organism-based; parameters: dose 1 mg/kg, route subcutaneous; settings: in vivo, 48 h; how it was run: as §3
[11] = tested on: Mus musculus; test: Acute toxicity in C57BL/6J mouse assessed as loss of mobility at 3 to 10 mg/kg, sc after 9 days; format: organism-based; parameters: dose 3-10 mg/kg, route subcutaneous; settings: in vivo, 216 h; how it was run: as §5
[12] = tested on: Mus musculus; test: Acute toxicity in C57BL/6J mouse assessed as lesions in pancreas at 1 to 10 mg/kg, sc after 9 days; format: organism-based; parameters: dose 1-10 mg/kg, route subcutaneous; settings: in vivo, 216 h; how it was run: as §2
[13] = tested on: Mus musculus; test: Acute toxicity in C57BL/6J mouse assessed as tubular epithelial necrosis and apoptosis in kidney at 3 to 10 mg/kg, sc after 9 days; format: organism-based; parameters: dose 3-10 mg/kg, route subcutaneous; settings: in vivo, 216 h; how it was run: as §2
[14] = tested on: Mus musculus; test: Acute toxicity in C57BL/6J mouse assessed as hunched posture at 3 to 10 mg/kg, sc after 9 days; format: organism-based; parameters: dose 3-10 mg/kg, route subcutaneous; settings: in vivo, 216 h; how it was run: as §5
[15] = tested on: Mus musculus; test: Toxicity in C57BL/6J mouse assessed as hunched posture at 1 mg/kg, sc administered every 3 days for a cycle of 2 injections; format: organism-based; parameters: dose 1 mg/kg, route subcutaneous; settings: in vivo, 72 h; how it was run: as §4
[16] = tested on: Mus musculus; test: Acute toxicity in C57BL/6J mouse assessed as diffuse hepatocellular necrosis and apoptosis at 3 to 10 mg/kg, sc after 9 days; format: organism-based; parameters: dose 3-10 mg/kg, route subcutaneous; settings: in vivo, 216 h; how it was run: as §2
[17] = tested on: Mus musculus; test: Acute toxicity in C57BL/6J mouse assessed as mild lymphoid apoptosis in white pulp of spleen at 3 to 10 mg/kg, sc after 9 days; format: organism-based; parameters: dose 3-10 mg/kg, route subcutaneous; settings: in vivo, 216 h; how it was run: as §2
[18] = tested on: Mus musculus; test: Acute toxicity in C57BL/6J mouse assessed as milder tubular regeneration at 1 mg/kg, sc after 9 days; format: organism-based; parameters: dose 1 mg/kg, route subcutaneous; settings: in vivo, 216 h; how it was run: as §2
[19] = tested on: Mus musculus; test: Toxicity in C57BL/6J mouse assessed as weight loss at 1 mg/kg, sc administered every 3 days for a cycle of 2 injections; format: organism-based; parameters: dose 1 mg/kg, route subcutaneous; settings: in vivo, 72 h
How it was run: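 8-week-old male C57BL/6J mice, acclimated 3 days, groups of three, dosed sc in 25% DMSO/saline vehicle once every 3 days, sacrificed 2 days after the last injection. Body weight recorded on injection days and at end point; humane end point set at visible duress or >15% loss of original body weight.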

[20] = Metabolic stability in human liver microsomes after 1 hr by LC/MS/MS analysis; format: ADME, Microsome; settings: read-out: Stability; how it was run: as §1
[21] = tested on: Mus musculus; test: Acute toxicity in C57BL/6J mouse assessed as lesions in lungs at 1 to 10 mg/kg, sc after 9 days; format: organism-based; parameters: dose 1-10 mg/kg, route subcutaneous; settings: in vivo, 216 h; how it was run: as §2
[22] = tested on: Mus musculus; test: Acute toxicity in C57BL/6J mouse assessed as multifocal bridging hepatocellular necrosis and apoptosis at 3 to 10 mg/kg, sc after 9 days; format: organism-based; parameters: dose 3-10 mg/kg, route subcutaneous; settings: in vivo, 216 h; how it was run: as §2
[23] = tested on: Mus musculus; test: Acute toxicity in C57BL/6J mouse assessed as lesions in stomach at 1 to 10 mg/kg, sc after 9 days; format: organism-based; parameters: dose 1-10 mg/kg, route subcutaneous; settings: in vivo, 216 h; how it was run: as §2
[24] = Metabolic stability in human liver microsomes after 1 hr by LC/MS/MS analysis in presence of NADPH; format: ADME, Microsome; settings: read-out: Stability; how it was run: as §1
[25] = tested on: Mus musculus; test: Acute toxicity in C57BL/6J mouse assessed as karyomegaly at 1 mg/kg, sc after 9 days; format: organism-based; parameters: dose 1 mg/kg, route subcutaneous; settings: in vivo, 216 h; how it was run: as §2
[26] = tested on: Mus musculus; test: Acute toxicity in C57BL/6J mouse assessed as moderate atypical tubular regeneration in kidney at 3 to 10 mg/kg, sc after 9 days; format: organism-based; parameters: dose 3-10 mg/kg, route subcutaneous; settings: in vivo, 216 h; how it was run: as §2

What does the source list for `CC(=O)N[C@@H](CNC(=O)c1cc(NC(=O)c2cc(NC(=O)c3cc(NC(=O)c4nccn4C)cn3C)cn2C)cn1C)CC(=O)Nc1cn(C)c(C(=O)Nc2cc(C(=O)Nc3cc(C(=O)Nc4cc(C(=O)NCCCN(C)CCCNC(=O)c5cccc(C(=O)O)c5)n(C)c4)n(C)c3)n(C)c2)n1`?
Activity [1]: Non-toxic; remaining at 1 h [2]: < 5%; Activity [3]: Non-toxic; Activity [4]: Toxic; remaining at 1 h [5]: < 5%; Activity [6]: Toxic; Activity [7]: Toxic; Activity [8]: Non-toxic; Activity [9]: Toxic; Activity [10]: Toxic; Activity [11]: Toxic; Activity [12]: Non-toxic; Activity [13]: Toxic; Activity [14]: Toxic; Activity [15]: Toxic; Activity [16]: Toxic; Activity [17]: Toxic; Activity [18]: Toxic; Activity [19]: Toxic; remaining at 1 h [20]: < 5%; Activity [21]: Non-toxic; Activity [22]: Toxic; Activity [23]: Non-toxic; remaining at 1 h [24]: < 5%; Activity [25]: Toxic; Activity [26]: Toxic
